molecular target: Carbonic anhydrase 9 (Homo sapiens, UniProt Q16790); test: Inhibition of human carbonic anhydrase 9 incubated for 15 mins prior to testing by stopped flow CO2 hydration assay
In short: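 Recombinant hCA isoform; stopped-flow CO2 hydration monitored by phenol red (0.2 mM) absorbance at 557 nm, 10−20 mM Hepes pH 7.5 or Tris pH 8.3, 20 mM Na2SO4 or NaClO4 for ionic strength; initial rates over 10−100 s, CO2 1.7 to 17 mM; inhibitor dilutions in water down to 0.01 nM, preincubated with enzyme 15 min at room temperature; uncatalyzed rate subtracted; Ki by nonlinear least squares, mean of at least three determinations.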

Row | SMILES | Ki [nM]
1 | NS(=O)(=O)c1ccc(C(=O)N2CCc3cc(O)c(O)cc3[C@H]2c2ccccc2)cc1 | 32.7
2 | NS(=O)(=O)c1ccc(C(=O)N2CCc3cc(O)c(O)cc3[C@@H]2c2ccccc2)cc1 | 39.2
3 | COc1cc2c(cc1OC)C(c1ccc(Br)cc1)N(C(=O)c1ccc(S(N)(=O)=O)cc1)CC2 (racemic) | 90.9
4 | COc1cc2c(cc1OC)C(c1ccccc1)N(C(=O)c1ccc(S(N)(=O)=O)cc1)CC2 (racemic) | 4.9
5 | COc1ccc2c(c1)CCN(C(=O)c1ccc(S(N)(=O)=O)cc1)C2c1ccccc1 (racemic) | 39.2
6 | COc1cc2c(cc1OC)C(c1ccc(F)cc1)N(C(=O)c1ccc(S(N)(=O)=O)cc1)CC2 (racemic) | 9.1
7 | NS(=O)(=O)c1ccc(C(=O)N2CCc3cc(O)c(O)cc3C2c2ccc(F)cc2)cc1 (racemic) | 8.2
8 | CCCOc1ccc2c(c1)CCN(C(=O)c1ccc(S(N)(=O)=O)cc1)C2c1ccccc1 (racemic) | 44.5
9 | NS(=O)(=O)c1ccc(C(=O)N2CCc3cc(O)ccc3C2c2ccccc2)cc1 (racemic) | 50.6
10 | NS(=O)(=O)c1ccc(C(=O)N2CCc3cc(O)c(O)cc3C2c2ccc(Cl)cc2)cc1 (racemic) | 9
11 | COc1cc2c(cc1OC)C(c1ccc(Cl)cc1)N(C(=O)c1ccc(S(N)(=O)=O)cc1)CC2 (racemic) | 91.4
12 | NS(=O)(=O)c1ccc(C(=O)N2CCc3cc(O)c(O)cc3C2c2ccc(Br)cc2)cc1 (racemic) | 81.5
13 | NS(=O)(=O)c1ccc(C(=O)N2CCc3cc(O)c(O)cc3C2c2ccccc2)cc1 (racemic) | 36.9
14 | NS(=O)(=O)c1ccc(C(=O)N2CCc3cc(O)ccc3C2c2ccccc2)cc1 (single isomer, unassigned; Enantiomer-1) | 73.2
15 | COc1cc2c(cc1OC)C(c1ccccc1)N(C(=O)c1ccc(S(N)(=O)=O)cc1)CC2 (single isomer, unassigned; enantiomer 1) | 5
16 | COc1ccc2c(c1)CCN(C(=O)c1ccc(S(N)(=O)=O)cc1)C2c1ccccc1 (single isomer, unassigned; enantiomer 1) | 25.3
17 | COc1cc2c(cc1OC)C(c1ccccc1)N(C(=O)c1ccc(S(N)(=O)=O)cc1)CC2 (single isomer, unassigned; enantiomer 2) | 4.8
18 | COc1ccc2c(c1)CCN(C(=O)c1ccc(S(N)(=O)=O)cc1)C2c1ccccc1 (single isomer, unassigned; enantiomer 2) | 58.7
19 | NS(=O)(=O)c1ccc(C(=O)N2CCc3cc(O)ccc3C2c2ccccc2)cc1 (single isomer, unassigned; enantiomer 2) | 39.8

molecular target: Carbonic anhydrase 12 (Homo sapiens, UniProt O43570); test: Inhibition of human carbonic anhydrase 12 incubated for 15 mins prior to testing by stopped flow CO2 hydration assay
Sequence (O43570 whole entry): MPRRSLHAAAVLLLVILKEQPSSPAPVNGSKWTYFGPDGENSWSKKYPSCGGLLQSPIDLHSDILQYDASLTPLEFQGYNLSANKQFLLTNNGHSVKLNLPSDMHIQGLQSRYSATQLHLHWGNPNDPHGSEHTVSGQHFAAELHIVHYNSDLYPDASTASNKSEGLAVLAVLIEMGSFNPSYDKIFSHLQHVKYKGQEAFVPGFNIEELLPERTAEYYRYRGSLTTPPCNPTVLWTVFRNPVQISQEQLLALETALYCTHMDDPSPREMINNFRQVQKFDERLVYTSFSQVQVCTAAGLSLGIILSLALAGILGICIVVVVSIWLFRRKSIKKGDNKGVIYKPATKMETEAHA

Row | SMILES | Ki [nM]
20 | NS(=O)(=O)c1ccc(C(=O)N2CCc3cc(O)c(O)cc3C2c2ccc(Cl)cc2)cc1 (racemic) | 7.6

From ChEMBL document CHEMBL4014313, “Probing Molecular Interactions between Human Carbonic Anhydrases (hCAs) and a Novel Class of Benzenesulfonamides” (J Med Chem, 2017)
